A value given as a limit tells only on which side of the number the result lay.

Tested on in the first data set: not listed separately
Nature of the data set: Selectivity index, ratio of CC50 for human Huh7.5.1 cells to EC50 for HCV genotype1b in human Huh-7.5.1 cells. The class given is functional, Huh-7.
Details: not given
Regarding `CCCCCCCCCCCCCCCCOCCCOP(=O)([O-])COC(COCC)Cn1cnc2c(=O)[nH]c(N)nc21.[Na+]` (racemic), the “Ratio CC50/EC50” value is listed as >5.88.

As to `CCCCCCCCCCCCCCCCCCOCCOP(=O)([O-])CO[C@H](COC)Cn1cnc2c(=O)[nH]c(N)nc21.[Na+]`, the “Ratio CC50/EC50” value was >18.2.

In the case of `CCCCCCCCCCCCCCCCOCCCOP(=O)([O-])COC(COCC)Cn1cnc2c(N)nc(N)nc21.[Na+]` (racemic), the “Ratio CC50/EC50” value was >8.2.

As to `CCCCCCCCCCCCCCCCCCOCCOP(=O)([O-])CO[C@@H](COC)Cn1cnc2c(=O)[nH]c(N)nc21.[Na+]`, the “Ratio CC50/EC50” value is given as >11.9.

For the next data set, the system named is Human betaherpesvirus 5. Nature of the data set: Antiviral activity against Human cytomegalovirus infected in human HFF cells after 8 days by Plaque reduction assay. The class given is functional, organism-based. To be noted: Human betaherpesvirus 5, HFF, 192 h.
As for `CCCCCCCCCCCCCCCCCCOCCOP(=O)(O)CO[C@H](COC)Cn1cnc2c(N)ncnc21`, the midpoint of the response, the EC50, lay at 1.55 µM.

The subject of another data set is Hepatitis C virus. The data set can be described thus: Antiviral activity against Hepatitis C virus genotype 1b infected in human Huh-7.5.1 cells after 48 to 72 hrs by luciferase reporter assay. The class given is functional, organism-based, Hepacivirus hominis.
Details: not given
Molecule `CCCCCCCCCCCCCCCCCCOCCOP(=O)(O)CO[C@@H](COC)Cn1cnc2c(N)ncnc21` yielded a concentration for a half-maximal effect (EC50) of 4.65 µM.

`CCCCCCCCCCCCCCCCOCCCOP(=O)(O)CO[C@H](COC)Cn1cnc2c(OC)nc(N)nc21` came in with a concentration for a half-maximal effect (EC50) of 18.1 µM.

In turn, `CCCCCCCCCCCCCCCCCCOCCOP(=O)(O)CO[C@H](COC)Cn1cnc2c(N)nc(N)nc21` yielded an EC50 of 20.1 µM.

`CCCCCCCCCCCCCCCCOCCCOP(=O)([O-])COC(COCC)Cn1cnc2c(=O)[nH]c(N)nc21.[Na+]` (racemic) gave an EC50 of 25.5 µM.

In the case of `CCCCCCCCCCCCCCCCCCOCCOP(=O)([O-])CO[C@H](COC)Cn1cnc2c(=O)[nH]c(N)nc21.[Na+]`, a half-maximal effect (EC50) was put at 8.26 µM.

`CCCCCCCCCCCCCCCCOCCCOP(=O)([O-])COC(COCC)Cn1cnc2c(N)nc(N)nc21.[Na+]` (racemic) gave an EC50 of 18.2 µM.

`CCCCCCCCCCCCCCCCCCOCCOP(=O)([O-])CO[C@@H](COC)Cn1cnc2c(=O)[nH]c(N)nc21.[Na+]` displayed an EC50 of 12.6 µM.

Molecule `CCCCCCCCCCCCCCCCCCOCCOP(=O)(O)CO[C@H](COC)Cn1cnc2c(N)ncnc21` gave an EC50 of 1.43 µM.

The subject of the next data set is Hepatitis C virus. Nature of the data set: Antiviral activity against HCV JFH-1 infected in human Huh-7.5.1 cells after 48 to 72 hrs by luciferase reporter assay. The class given is functional, organism-based, Hepacivirus hominis. To be noted: JFH-1, Huh-7.5.1.
In turn, `CCCCCCCCCCCCCCCCCCOCCOP(=O)(O)CO[C@@H](COC)Cn1cnc2c(N)ncnc21` had an EC50 of 5.33 µM.

`CCCCCCCCCCCCCCCCOCCCOP(=O)(O)CO[C@H](COC)Cn1cnc2c(OC)nc(N)nc21` registered a half-maximal effective concentration (EC50) of 17.4 µM.

Consider `CCCCCCCCCCCCCCCCCCOCCOP(=O)(O)CO[C@H](COC)Cn1cnc2c(N)nc(N)nc21`, for which it took 21.4 µM to reach a half-maximal effect (EC50).

Molecule `CCCCCCCCCCCCCCCCOCCCOP(=O)([O-])COC(COCC)Cn1cnc2c(=O)[nH]c(N)nc21.[Na+]` (racemic) returned an EC50 of 13.2 µM.

In turn, `CCCCCCCCCCCCCCCCCCOCCOP(=O)([O-])CO[C@H](COC)Cn1cnc2c(=O)[nH]c(N)nc21.[Na+]` came in with a concentration giving a half-maximal response (EC50) of 10.7 µM.

In turn, `CCCCCCCCCCCCCCCCOCCCOP(=O)([O-])COC(COCC)Cn1cnc2c(N)nc(N)nc21.[Na+]` (racemic) registered an EC50 of 19.5 µM.

In turn, `CCCCCCCCCCCCCCCCCCOCCOP(=O)([O-])CO[C@@H](COC)Cn1cnc2c(=O)[nH]c(N)nc21.[Na+]` gave an EC50 of 12.4 µM.

As to `CCCCCCCCCCCCCCCCCCOCCOP(=O)(O)CO[C@H](COC)Cn1cnc2c(N)ncnc21`, the EC50 was determined as 2.38 µM.

Tested on in another data set: not listed separately
The data set can be described thus: Cytotoxicity against human Huh7.5.1 cells by fluorescent cell viability assay. The class given is cell-based, Huh-7. The settings on record: Huh7.5.1 cells.
Consider `CCCCCCCCCCCCCCCCCCOCCOP(=O)(O)CO[C@@H](COC)Cn1cnc2c(N)ncnc21`, for which the half-maximal cytotoxic concentration (CC50) is > 150 µM.

`CCCCCCCCCCCCCCCCOCCCOP(=O)(O)CO[C@H](COC)Cn1cnc2c(OC)nc(N)nc21`: the CC50 is > 150 µM.

Turning to `CCCCCCCCCCCCCCCCOCCCOP(=O)([O-])COC(COCC)Cn1cnc2c(=O)[nH]c(N)nc21.[Na+]` (racemic), the CC50 was > 150 µM.

For the molecule `CCCCCCCCCCCCCCCCCCOCCOP(=O)([O-])CO[C@H](COC)Cn1cnc2c(=O)[nH]c(N)nc21.[Na+]`, the CC50 is > 150 µM.

On to `CCCCCCCCCCCCCCCCOCCCOP(=O)([O-])COC(COCC)Cn1cnc2c(N)nc(N)nc21.[Na+]` (racemic), for which the 50% cytotoxic concentration (CC50) was > 150 µM.

As to `CCCCCCCCCCCCCCCCCCOCCOP(=O)([O-])CO[C@@H](COC)Cn1cnc2c(=O)[nH]c(N)nc21.[Na+]`, the CC50 is > 150 µM.

On to `CCCCCCCCCCCCCCCCCCOCCOP(=O)(O)CO[C@H](COC)Cn1cnc2c(N)ncnc21`, for which the CC50 is > 150 µM.

The same data set, now with this note: huh-7.
`CCCCCCCCCCCCCCCCCCOCCOP(=O)(O)CO[C@H](COC)Cn1cnc2c(N)nc(N)nc21`: the midpoint of cytotoxicity, the CC50, lay at 99 µM.

Another data set has as its system Human immunodeficiency virus 1. Nature of the data set: Antiviral activity against HIV-1 LAI infected in human MT2 cells assessed as p24 antigen production after 4 days by ELISA. The class given is functional, organism-based. The settings on record: Human immunodeficiency virus 1, LAI, MT2, 96 h. The procedure, abridged: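 MT-2 cells in RPMI 1640 with 10% FBS, 10 mM HEPES, penicillin/streptomycin, inoculated with HIV-1 LAI at MOI 0.001 TCID50/cell; threefold serial drug dilutions, three wells each.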
`CCCCCCCCCCCCCCCCCCOCCOP(=O)(O)CO[C@@H](COC)Cn1cnc2c(N)ncnc21`: the EC50 is 4800 nM.

In the case of `CCCCCCCCCCCCCCCCOCCCOP(=O)(O)CO[C@H](COC)Cn1cnc2c(OC)nc(N)nc21`, the EC50 was > 10000 nM.

`CCCCCCCCCCCCCCCCCCOCCOP(=O)(O)CO[C@H](COC)Cn1cnc2c(N)nc(N)nc21`: the EC50 is 230 nM.

As to `CCCCCCCCCCCCCCCCOCCCOP(=O)([O-])COC(COCC)Cn1cnc2c(=O)[nH]c(N)nc21.[Na+]` (racemic), the EC50 is > 10000 nM.

Take `CCCCCCCCCCCCCCCCCCOCCOP(=O)([O-])CO[C@H](COC)Cn1cnc2c(=O)[nH]c(N)nc21.[Na+]`: the EC50 is 200 nM.

Regarding `CCCCCCCCCCCCCCCCOCCCOP(=O)([O-])COC(COCC)Cn1cnc2c(N)nc(N)nc21.[Na+]` (racemic), the EC50 was > 10000 nM.

For `CCCCCCCCCCCCCCCCCCOCCOP(=O)([O-])CO[C@@H](COC)Cn1cnc2c(=O)[nH]c(N)nc21.[Na+]`, the EC50 was < 0.01 nM.

As for `CCCCCCCCCCCCCCCCCCOCCOP(=O)(O)CO[C@H](COC)Cn1cnc2c(N)ncnc21`, the EC50 turned out to be 30 nM.

Tested on in the next data set: not listed separately
The data set can be described thus: Selectivity index, ratio of CC50 for human MT2 cells to EC50 for HIV-1 LAI infected in human MT2 cells. The class given is toxicity, cell-based. To be noted: read-out: Ratio CC50/EC50.
As for `CCCCCCCCCCCCCCCCCCOCCOP(=O)([O-])CO[C@H](COC)Cn1cnc2c(=O)[nH]c(N)nc21.[Na+]`, the selectivity ratio turned out to be 125.

In the case of `CCCCCCCCCCCCCCCCCCOCCOP(=O)([O-])CO[C@@H](COC)Cn1cnc2c(=O)[nH]c(N)nc21.[Na+]`, the selectivity ratio is > 4.4e+06.

The next data set has as its system Cowpox virus. Nature of the data set: Antiviral activity against Cowpox virus infected in human HFF cells after 3 days by Plaque reduction assay. The class given is functional, organism-based. To be noted: 72 h.
Regarding `CCCCCCCCCCCCCCCCCCOCCOP(=O)(O)CO[C@H](COC)Cn1cnc2c(N)ncnc21`, the 50% effective concentration (EC50) was > 20 µM.

Tested on in the next data set: not listed separately
The data set can be described thus: Selectivity index, ratio of CC50 for human Huh7.5.1 cells to EC50 for HCV JFH-1 in human Huh-7.5.1 cells.
Details: not given
The class given is functional, Huh-7.
On to `CCCCCCCCCCCCCCCCOCCCOP(=O)([O-])COC(COCC)Cn1cnc2c(=O)[nH]c(N)nc21.[Na+]` (racemic), for which the “Ratio CC50/EC50” value is recorded as >11.4.

For the molecule `CCCCCCCCCCCCCCCCCCOCCOP(=O)([O-])CO[C@H](COC)Cn1cnc2c(=O)[nH]c(N)nc21.[Na+]`, the “Ratio CC50/EC50” value is >14.

For `CCCCCCCCCCCCCCCCOCCCOP(=O)([O-])COC(COCC)Cn1cnc2c(N)nc(N)nc21.[Na+]` (racemic), the “Ratio CC50/EC50” value is >7.69.

With `CCCCCCCCCCCCCCCCCCOCCOP(=O)([O-])CO[C@@H](COC)Cn1cnc2c(=O)[nH]c(N)nc21.[Na+]`, the “Ratio CC50/EC50” value is recorded as >12.1.

The test system of the next data set is Vaccinia virus. Nature of the data set: Antiviral activity against Vaccinia virus infected in human HFF cells after 3 days by Plaque reduction assay. To be noted: Orthopoxvirus vaccinia, 72 h. The class given is functional, organism-based.
Molecule `CCCCCCCCCCCCCCCCCCOCCOP(=O)(O)CO[C@H](COC)Cn1cnc2c(N)ncnc21` displayed an EC50 of 18.3 µM.

The subject of another data set is Human alphaherpesvirus 1. Nature of the data set: Antiviral activity against Human herpesvirus 1 infected in human HFF cells after 3 days by Plaque reduction assay. The class given is functional, organism-based. The settings on record: Human alphaherpesvirus 1, HFF, 72 h.
`CCCCCCCCCCCCCCCCCCOCCOP(=O)(O)CO[C@H](COC)Cn1cnc2c(N)ncnc21` returned an EC50 of 45.7 µM.

Another data set concerns MT2. Nature of the data set: Cytotoxicity against human MT2 cells after 72 hrs by propidium iodide staining-based flow cytometry. The class given is cell-based. The settings on record: mt2, 72 h.
For the molecule `CCCCCCCCCCCCCCCCOCCCOP(=O)(O)CO[C@H](COC)Cn1cnc2c(OC)nc(N)nc21`, the cytotoxic concentration (CC50) was found to be 34.3 µM.

With `CCCCCCCCCCCCCCCCCCOCCOP(=O)(O)CO[C@H](COC)Cn1cnc2c(N)nc(N)nc21`, it took 18 µM to reach half-maximal cytotoxicity (CC50).

For the molecule `CCCCCCCCCCCCCCCCOCCCOP(=O)([O-])COC(COCC)Cn1cnc2c(=O)[nH]c(N)nc21.[Na+]` (racemic), the CC50 is 14.9 µM.

With `CCCCCCCCCCCCCCCCCCOCCOP(=O)([O-])CO[C@H](COC)Cn1cnc2c(=O)[nH]c(N)nc21.[Na+]`, it took 25 µM to reach half-maximal cytotoxicity (CC50).

Take `CCCCCCCCCCCCCCCCOCCCOP(=O)([O-])COC(COCC)Cn1cnc2c(N)nc(N)nc21.[Na+]` (racemic): the midpoint of cytotoxicity, the CC50, lay at 30.7 µM.

Take `CCCCCCCCCCCCCCCCCCOCCOP(=O)([O-])CO[C@@H](COC)Cn1cnc2c(=O)[nH]c(N)nc21.[Na+]`: the CC50 was determined as 44 µM.

The values above are taken from ChEMBL document CHEMBL1811825, “Synthesis and antiviral evaluation of 9-(S)-[3-alkoxy-2-(phosphonomethoxy)propyl]nucleoside alkoxyalkyl esters: inhibitors of hepatitis C virus and HIV-1 replication” (Bioorg Med Chem, 2011).
